Test [1] concerns the target T1, Melanocyte-stimulating hormone receptor (Homo sapiens, UniProt Q01726). The experiment in a line: Agonist activity at human melanocortin 1 receptor expressed in HEK293 cells assessed as intracellular cAMP accumulation incubated for 3 mins in presence of IBMX. It is filed as functional, cell-based. The method in brief: (§1)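 HEK293 cells stably expressing the receptor were grown in MEM with 10% FBS and seeded 48 h ahead to 100000 cells/well. Cells were preincubated in EBSS with IBMX (0.5 mM) for 1 min at 37 °C, then given varied peptide concentrations for 3 min at 37 °C. The reaction was stopped with ice-cold Tris/EDTA, lysates were boiled 15 min, and cAMP was read by competitive binding kit.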
(Cyclic AMP is a second messenger, typically raised through Gs and lowered through Gi signalling.)
Target sequence in this assay (Q01726 whole entry): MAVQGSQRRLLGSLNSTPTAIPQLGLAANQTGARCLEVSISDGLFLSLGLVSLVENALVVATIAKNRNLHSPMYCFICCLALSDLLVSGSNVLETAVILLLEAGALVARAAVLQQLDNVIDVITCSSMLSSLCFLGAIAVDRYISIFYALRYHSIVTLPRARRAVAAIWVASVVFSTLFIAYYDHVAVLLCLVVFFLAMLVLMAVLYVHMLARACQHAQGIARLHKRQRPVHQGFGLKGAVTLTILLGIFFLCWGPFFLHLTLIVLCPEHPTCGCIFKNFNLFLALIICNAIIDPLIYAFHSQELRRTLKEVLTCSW

Test [2] concerns the target T1, Melanocyte-stimulating hormone receptor. The experiment in a line: Displacement of 125I-labeled [Nle4,DPhe7]-alpha-MSH from human melanocortin 1 receptor expressed in HEK293 cells incubated for 40 mins by gamma counting analysis. It is filed as cell-based. The method in brief:
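Whole-cell competition on stably transfected HEK293 cells, 100000 cells/well, seeded 48 h ahead. Binding buffer: MEM with Earle's salts, 25 mM HEPES pH 7.4, 0.2% BSA, 1 mM 1,10-phenanthroline, leupeptin, bacitracin. After washing, cells lysed with NaOH/Triton X-100 and read by γ counting.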
A general note: Displacement assays read how much labelled ligand stays bound in the presence of the test substance.
Target sequence in this assay (Q01726 whole entry): as above

Test [3] has as its target T2, Melanocortin receptor 3 (Homo sapiens, UniProt P41968). The experiment in a line: Displacement of 125I-labeled [Nle4,DPhe7]-alpha-MSH from human melanocortin 3 receptor expressed in HEK293 cells incubated for 40 mins by gamma counting analysis. It is filed as cell-based.
The target in test [4] is T3, Melanocortin receptor 4 (Homo sapiens, UniProt P32245). The experiment in a line: Displacement of 125I-labeled [Nle4,DPhe7]-alpha-MSH from human melanocortin 4 receptor expressed in HEK293 cells incubated for 40 mins by gamma counting analysis. The format is cell-based.
The target of test [5] is T4, Melanocortin receptor 5 (Homo sapiens, UniProt P33032). The experiment in a line: Displacement of 125I-labeled [Nle4,DPhe7]-alpha-MSH from human melanocortin 5 receptor expressed in HEK293 cells incubated for 40 mins by gamma counting analysis. It is filed as cell-based.
For test [6], the target named is T2, Melanocortin receptor 3. The experiment in a line: Agonist activity at human melanocortin 3 receptor expressed in HEK293 cells assessed as intracellular cAMP accumulation incubated for 3 mins in presence of IBMX. The format is functional, cell-based. Summed up: as §1
Test [7] deals with T3, Melanocortin receptor 4. The experiment in a line: Agonist activity at human melanocortin 4 receptor expressed in HEK293 cells assessed as intracellular cAMP accumulation incubated for 3 mins in presence of IBMX. The format is functional, cell-based. Summed up:
as §1

In test [8] the target is T4, Melanocortin receptor 5. The experiment in a line: Agonist activity at human melanocortin 5 receptor expressed in HEK293 cells assessed as intracellular cAMP accumulation incubated for 3 mins in presence of IBMX. The format is functional, cell-based. Summed up: as §1
Test [9] addresses T1, Melanocyte-stimulating hormone receptor. The experiment in a line: Agonist activity at human melanocortin 1 receptor expressed in HEK293 cells assessed as increase in intracellular cAMP accumulation incubated for 3 mins relative to MT-2. It is filed as functional, cell-based. The method in brief: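 Stably transfected HEK293 cells grown in MEM with 10% FBS, penicillin/streptomycin and 1 mM sodium pyruvate, seeded 48 h ahead to 100000 cells/well. Cells preincubated 1 min at 37 °C in EBSS with IBMX (0.5 mM), then exposed to a concentration series for 3 min at 37 °C. Stopped with ice-cold Tris/EDTA, boiled 15 min, cAMP measured by competitive binding kit. Maximal cAMP expressed relative to the MT-II maximum; N = 4.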
Target sequence in this assay (Q01726 whole entry, looked up): as the sequence (Q01726 whole entry) above

Test [10] deals with T4, Melanocortin receptor 5. The experiment in a line: Displacement of 125I-labeled [Nle4,DPhe7]-alpha-MSH from human melanocortin 5 receptor expressed in HEK293 cells at 10 uM incubated for 40 mins by gamma counting analysis. It is filed as cell-based. Summed up:
(§2)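 Whole-cell competition on stably transfected HEK293 cells, 100000 cells/well, seeded 48 h ahead. Binding buffer: MEM with Earle's salts, 25 mM HEPES pH 7.4, 0.2% BSA, 1 mM 1,10-phenanthroline, leupeptin, bacitracin. Unlabeled peptide plus 125I-[Nle4,DPhe7]-α-MSH (0.1386 nM, 100000 cpm/well) for 40 min at 37 °C. After washing, cells lysed with NaOH/Triton X-100 and read by γ counting.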

For test [11], the target named is T2, Melanocortin receptor 3. The experiment in a line: Agonist activity at human melanocortin 3 receptor expressed in HEK293 cells assessed as intracellular cAMP accumulation at 10 uM incubated for 3 mins in presence of IBMX. The format is functional, cell-based. The method in brief:
(§3)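 Stably transfected HEK293 cells were grown in MEM with 10% FBS, penicillin/streptomycin and 1 mM sodium pyruvate, and seeded 48 h before assay to 100000 cells/well. Cells were preincubated 1 min at 37 °C in EBSS with IBMX (0.5 mM), then exposed to peptide for 3 min at 37 °C. The reaction was stopped with ice-cold Tris/EDTA, lysates were boiled 15 min, and cAMP was read by competitive binding kit.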

Test [12] has as its target T3, Melanocortin receptor 4. The experiment in a line: Agonist activity at human melanocortin 4 receptor expressed in HEK293 cells assessed as intracellular cAMP accumulation at 10 uM incubated for 3 mins in presence of IBMX. It is filed as functional, cell-based. The method in brief:
as §3

For test [13], the target named is T4, Melanocortin receptor 5. The experiment in a line: Agonist activity at human melanocortin 5 receptor expressed in HEK293 cells assessed as intracellular cAMP accumulation at 10 uM incubated for 3 mins in presence of IBMX. It is filed as functional, cell-based. Summed up:
as §3

For test [14], the target named is T1, Melanocyte-stimulating hormone receptor. The experiment in a line: Displacement of 125I-labeled [Nle4,DPhe7]-alpha-MSH from human melanocortin 1 receptor expressed in HEK293 cells at 10 uM incubated for 40 mins by gamma counting analysis. The format is cell-based. The method in brief: as §2
Target sequence in this assay (Q01726 whole entry, looked up): as the sequence (Q01726 whole entry) above
Test [15] concerns the target T2, Melanocortin receptor 3. The experiment in a line: Agonist activity at human melanocortin 3 receptor expressed in HEK293 cells assessed as increase in intracellular cAMP accumulation incubated for 3 mins relative to MT-2. The format is functional, cell-based. Summed up:
(§4)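 Same cAMP protocol in stably transfected HEK293 cells: IBMX (0.5 mM) preincubation for 1 min, then a peptide concentration series for 3 min at 37 °C, and cAMP measured by competitive binding kit.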

Test [16] deals with T3, Melanocortin receptor 4. The experiment in a line: Agonist activity at human melanocortin 4 receptor expressed in HEK293 cells assessed as increase in intracellular cAMP accumulation incubated for 3 mins relative to MT-2. The format is functional, cell-based. The method in brief: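 Same cAMP protocol in stably transfected HEK293 cells: IBMX (0.5 mM) preincubation for 1 min, then a peptide concentration series for 3 min at 37 °C, and cAMP measured by competitive binding kit. Act% max = highest cAMP level reached by the peptide divided by the highest level reached by MT-II, in percent.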

The target in test [17] is T4, Melanocortin receptor 5. The experiment in a line: Agonist activity at human melanocortin 5 receptor expressed in HEK293 cells assessed as increase in intracellular cAMP accumulation incubated for 3 mins relative to MT-2. It is filed as functional, cell-based. The method in brief:
as §4

Experimental findings from ChEMBL document CHEMBL3751760, “Discovery of Novel Potent and Selective Agonists at the Melanocortin-3 Receptor” (J Med Chem, 2015) are described below.

Structures are written as SMILES. The source made the active and inactive calls. The calls are words filed in the database; no cut-off is given here. Where a SMILES comes first, the peptide text is derived from it. Bridges are numbered along the chain shown (N, C = ends). [ ]: non-standard residue; d: D form. d2Nal = N[C@H](Cc1ccc2ccccc2c1)C(=O)O; Nle = CCCC[C@H](N)C(=O)O Where only a bound is given, the exact number is not on record here.

T2 sequence (P41968 whole entry): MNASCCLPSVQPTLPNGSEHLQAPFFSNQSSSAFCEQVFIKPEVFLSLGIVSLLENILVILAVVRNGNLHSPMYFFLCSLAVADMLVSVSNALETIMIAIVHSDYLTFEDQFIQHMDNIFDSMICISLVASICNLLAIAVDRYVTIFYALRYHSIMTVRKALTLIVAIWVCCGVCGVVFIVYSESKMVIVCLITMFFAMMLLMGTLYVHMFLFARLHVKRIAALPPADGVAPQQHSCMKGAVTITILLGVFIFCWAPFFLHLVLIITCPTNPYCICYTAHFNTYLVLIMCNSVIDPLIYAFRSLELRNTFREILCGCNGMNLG
T3 sequence (P32245 whole entry): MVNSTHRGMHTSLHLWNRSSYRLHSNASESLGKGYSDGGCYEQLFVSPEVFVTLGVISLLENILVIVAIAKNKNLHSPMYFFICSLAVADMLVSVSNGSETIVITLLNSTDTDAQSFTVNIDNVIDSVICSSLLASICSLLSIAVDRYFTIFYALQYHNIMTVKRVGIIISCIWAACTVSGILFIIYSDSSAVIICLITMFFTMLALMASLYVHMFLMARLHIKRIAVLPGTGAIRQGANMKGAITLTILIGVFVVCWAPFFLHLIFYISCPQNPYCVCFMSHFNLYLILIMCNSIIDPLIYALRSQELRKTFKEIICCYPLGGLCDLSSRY
T4 sequence (P33032 whole entry): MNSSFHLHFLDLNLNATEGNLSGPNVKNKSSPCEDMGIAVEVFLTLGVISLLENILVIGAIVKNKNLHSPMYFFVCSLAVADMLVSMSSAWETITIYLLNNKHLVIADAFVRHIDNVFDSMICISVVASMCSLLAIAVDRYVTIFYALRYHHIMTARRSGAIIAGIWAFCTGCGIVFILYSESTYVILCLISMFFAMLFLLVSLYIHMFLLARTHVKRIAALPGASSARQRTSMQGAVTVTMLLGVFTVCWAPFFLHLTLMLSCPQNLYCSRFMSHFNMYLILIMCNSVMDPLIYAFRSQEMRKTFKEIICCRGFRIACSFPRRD

For `CCCC[C@H](NC(C)=O)C(=O)N[C@H]1CC(=O)NCCCC[C@@H](C(N)=O)NC(=O)[C@H](Cc2c[nH]c3ccccc23)NC(=O)[C@H](CCCNC(=N)N)NC(=O)[C@@H](Cc2ccc3ccccc3c2)NC(=O)[C@@H]2CCCN2C(=O)[C@H](Cc2c[nH]c3ccccc23)NC1=O`, the concentration for a half-maximal effect (EC50) in test [1] (hek293) is greater than 1000 nM.

Regarding `CCCC[C@H](NC(C)=O)C(=O)N[C@H]1CC(=O)NCCCC[C@@H](C(N)=O)NC(=O)[C@H](Cc2c[nH]c3ccccc23)NC(=O)[C@H](CCCNC(=N)N)NC(=O)[C@@H](Cc2ccccc2)NC(=O)[C@@H]2CCCN2C(=O)[C@H](Cc2c[nH]c3ccccc23)NC1=O`, the IC50 in test [2] (hek293) is greater than 5 µM; at Melanocortin receptor 3 [3] (hek293), 580 nM; on Melanocortin receptor 4 [4] (hek293) it was greater than 1000 nM; on Melanocortin receptor 5 [5], greater than 1000 nM. Also, the EC50 in [1] (hek293) was 26 nM; on Melanocortin receptor 3 [6], greater than 1000 nM; on Melanocortin receptor 4 [7], 220 nM; at Melanocortin receptor 5 [8], 73 nM.

For the compound `CCCC[C@H](NC(C)=O)C(=O)N[C@H]1CC(=O)NCCCC[C@@H](C(N)=O)NC(=O)[C@H](Cc2c[nH]c3ccccc23)NC(=O)[C@H](CCCNC(=N)N)NC(=O)[C@@H](Cc2ccccc2)NC(=O)[C@@H]2CCCN2C(=O)[C@@H]2CCCN2C1=O` (Ac-[Nle]DPP[dF]RWK-NH2; lactam 2-8), the IC50 in test [2] was greater than 5 µM; at Melanocortin receptor 3 [3], 590 nM; at Melanocortin receptor 4 [4], 1300 nM. The 50% effective concentration (EC50) in test [1] came to 860 nM. In addition, the %max in test [9] came out at 100%. For the same compound, the inhibition result at Melanocortin receptor 5 [10] is “inactive”. In addition, the Activity on Melanocortin receptor 3 [11], at Melanocortin receptor 4 [12] and at Melanocortin receptor 5 [13] was 0% throughout.

`CCCC[C@H](NC(C)=O)C(=O)N[C@H]1CC(=O)NCCCC[C@@H](C(N)=O)NC(=O)[C@H](Cc2c[nH]c3ccccc23)NC(=O)[C@H](CCCNC(=N)N)NC(=O)[C@@H](Cc2ccc3ccccc3c2)NC(=O)[C@@H]2CCCN2C(=O)[C@@H]2CCCN2C1=O` (Ac-[Nle]DPP[d2Nal]RWK-NH2; lactam 2-8) gave an IC50 in [2] greater than 5 µM. Further, in test [9], the %max is 100%.

On to `CCCC[C@H](NC(C)=O)C(=O)N[C@@H]1CC(=O)NCCCC[C@H](C(N)=O)NC(=O)[C@H](Cc2c[nH]c3ccccc23)NC(=O)[C@H](CCCNC(=N)N)NC(=O)[C@H](Cc2ccc3ccccc3c2)NC(=O)[C@H]2CCCN2C(=O)[C@@H](Cc2c[nH]c3ccccc23)NC1=O`, for which the inhibition result in test [14] is “inactive”. In addition, in test [9], the %max is 100%.

`CCCC[C@@H](NC(C)=O)C(=O)N[C@H]1CC(=O)NCCCC[C@@H](C(N)=O)NC(=O)[C@@H](Cc2c[nH]c3ccccc23)NC(=O)[C@@H](CCCNC(=N)N)NC(=O)[C@@H](Cc2ccccc2)NC(=O)[C@@H]2CCCN2C(=O)[C@H](Cc2c[nH]c3ccccc23)NC1=O`: the %max in [9] amounted to 100%; on Melanocortin receptor 3 [15], 0%; at Melanocortin receptor 4 [16], 84%; at Melanocortin receptor 5 [17] it was 89%.

Broadly, the EC50 is the concentration that produces a half-maximal response. As a reminder, the IC50 is the concentration needed to halve the response being measured. The low end stands for inhibition by little substance, the high end for a need for much substance.
